This is a sample that favours compounds with a hit; in the whole collection about 1.7% have one here.
TbMetRS inhib: T. brucei MetRS inhibitors, primary screen, biochemical, luminescence. actives 0.4% (n = 360,000). inhibition, % at 11.9 µM. methionyl-tRNA synthetase (Trypanosoma brucei brucei). purified T. brucei MetRS, ATP depletion, Kinase-Glo luminescence. AID 624268, 2012;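 active means inhibition above a per-plate cutoff of the control wells' mean inhibition plus 3 SD, cut at about 5.5% in these data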;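 further: 0% = DMSO wells median and 100% = median of wells with control inhibitor compound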
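Material: parasite MetRS enzyme / Replication: singlicate, one well per compound / Signal: luminescence of leftover ATP / Schedule: 2 h aminoacylation at 25 °C after 15 min preincubation / Medium: HEPES-MgCl2-KCl buffer plus DTT, spermine, BSA, pyrophosphatase / Doses: 11.9 µM single point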
IDE cell activ: human IDE activators in live cells, primary screen, fluorescence polarization, HEK cells, FAbeta-B substrate. FAbeta-B cleavage; 0% vehicle, 100% cell-free pure enzyme wells. Insulin-degrading enzyme (Homo sapiens), P14735. AID 493087, 2011. activation, % at 5.96 µM. actives 0.073% (n = 340,000);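 active means activation above the mean of all tested compounds plus 3 SD, set per screening campaign, cut at about 17% in these data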
TPT1 inh: Candida albicans TPT1 enzyme inhibitors, primary screen, biochemical, fluorescence polarization. tRNA 2'-phosphotransferase TPT1 (Candida albicans SC5314). recombinant caTPT1, FP RNA substrate dephosphorylation. inhibition, % at 5 µM. actives 0.81% (n = 300,000). AID 1962, 2009;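 active means inhibition above the mean of all tested compounds plus 3 SD, set per screening campaign, cut at about 24% in these data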;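 further: plate controls were DMSO alone for no effect and ferristatin control at 100 nM for full effect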
HNF4A DNA FP: change in binding of human HNF4A to DNA, primary screen, biochemical, fluorescence polarization, FITC-DNA; Hepatocyte nuclear factor 4-alpha (Homo sapiens), P41235; activity change, % at 10 µM; actives 0.3% (n = 360,000); 1 h; AID 1224865, 2016; in the data active means activity change above about 30%, passing the limit was not always enough
Target sequence (P41235 whole entry, looked up): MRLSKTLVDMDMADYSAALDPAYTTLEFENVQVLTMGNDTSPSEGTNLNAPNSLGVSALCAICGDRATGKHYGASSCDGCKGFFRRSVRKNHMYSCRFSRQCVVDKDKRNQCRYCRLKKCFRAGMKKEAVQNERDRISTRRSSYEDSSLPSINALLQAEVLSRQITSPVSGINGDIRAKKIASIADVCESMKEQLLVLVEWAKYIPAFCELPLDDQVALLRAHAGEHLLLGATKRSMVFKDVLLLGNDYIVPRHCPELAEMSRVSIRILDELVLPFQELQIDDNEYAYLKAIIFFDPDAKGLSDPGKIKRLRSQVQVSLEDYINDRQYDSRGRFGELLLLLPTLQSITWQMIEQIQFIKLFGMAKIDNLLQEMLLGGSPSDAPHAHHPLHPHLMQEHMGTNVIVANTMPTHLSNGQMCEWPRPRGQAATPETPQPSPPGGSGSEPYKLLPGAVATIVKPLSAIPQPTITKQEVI
IDE inh: human IDE inhibitors in live cells, primary screen, fluorescence polarization, HEK cells, FAbetaB substrate. actives 0.41% (n = 320,000). Insulin-degrading enzyme (Homo sapiens), P14735. FAbetaB cleavage. AID 434962, 2010. inhibition, % at 5.59 µM;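 active means percent inhibition above the average of all tested compounds plus 3 SD, set per screening campaign, cut at about 16% in these data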;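 further: IDE supplied by intact live HEK cells; FP after avidin binding of uncleaved biotin substrate so inhibition keeps polarization high; 0% = DMSO wells and 100% = 60 µM reference IDE inhibitor Ii1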
CSN deneddyl inh: inhibitors of CSN-mediated cullin deneddylation, primary screen, biochemical, fluorescence polarization, uHTS; COP9 signalosome complex subunit 5 (Homo sapiens), Q92905; Purified CSN, SCF-Nedd8-OG deneddylation; inhibition, % at 12.5 µM; actives 0.38% (n = 360,000);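 active means pattern-corrected inhibition above about 35%, with an unprinted fluorescence ratio check between 0.5 and 1.5, limit read from the data, passing the limit was not always enough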;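 further: 0% = enzyme with substrate and 100% = substrate without enzyme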
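Assay system: Purified human Csn5 enzyme expressed in HEK293T cells | Amount: Enzyme 0.24 nM | Measured by: Fluorescence polarization readout | Medium: Tris/NaCl/DTT buffer, pH 7.5 | Compound dosing: One concentration, 12.5 µM, 0.25% DMSO | Times: 90 min incubation of compound, enzyme and substrate at room temperature | Control set: no-enzyme wells high, enzyme-with-substrate wells low | Read-out: % inhibition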
Tb MetRS conf: T. brucei MetRS inhibitors, confirmation, biochemical, luminescence | shares compounds with TbMetRS inhib | T. brucei MetRS enzyme, luminescence (ATP depletion) | inhibition, % at 11.9 µM | actives 93% (n = 1,400); in the data active means inhibition above about 7%
Jurkat cytotox: Jurkat T cell cytotoxicity, cytotoxicity control for T. brucei MetRS inhibitor project, luminescence, high throughput. actives 12% (n = 1,400). shares compounds with TbMetRS inhib. inhibition, % at 8.3 µM. Jurkat cells viability, ATP luminescence; in the data active means inhibition above about 15%;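 further: 0% = vehicle and 100% = reference inhibitor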
TbMetRS FP orth: T. brucei MetRS inhibitors, orthogonal assay for T. brucei MetRS inhibitor project, biochemical, fluorescence polarization; shares compounds with TbMetRS inhib; purified T. brucei MetRS; inhibition, % at 11.9 µM; actives 44% (n = 1,400); in the data active means inhibition above about 17%;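 further: 0% = vehicle wells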
Numbers without * were called inactive; / = no result given.

SMILES | TbMetRS inhib | IDE cell activ | TPT1 inh | HNF4A DNA FP | IDE inh | CSN deneddyl inh | Tb MetRS conf | Jurkat cytotox | TbMetRS FP orth
CN(C)S(=O)(=O)c1cccc(NC(=O)c2ccc(-n3cncn3)c([N+](=O)[O-])c2)c1 | 43* | 1 | 2 | 0 | 3 | -2 | 78* | 5 | 50*
Nc1nnc(CC(=O)N/N=C/c2ccc(-c3ccc(F)cc3)o2)s1 | 6.4* | / | -1 | 6 | 15 | 3 | 2 | 6 | 1
COc1ccccc1CC(Cc1nc2ccccc2[nH]1)c1nc2ccccc2[nH]1 (stereo not given) | 5.7* | 6 | -1 | -3 | 4 | 0 | 11* | 3 | 3
Cc1ccc2c(CC(=O)NCCc3ccc(S(N)(=O)=O)cc3)coc2c1 | 0 | 2 | -3 | -6 | -1 | -6 | / | / | /
COC(=O)c1ccc(S(=O)(=O)N2Cc3ccccc3C2)cc1 | 0 | 7 | -8 | 1 | 1 | -10 | / | / | /
Cc1cccc(C)c1N/C=C/c1onc(C)c1[N+](=O)[O-] | -1 | 4 | 6 | -1 | 7 | 3 | / | / | /
CN(CC(=O)Nc1cccc(F)c1)C(=O)CCSc1ccc(F)cc1 | 15* | 1 | 1 | 2 | 4 | 6 | 42* | 1 | 20*
Clc1ccc2nc(-c3ccc(Cl)nc3)[nH]c2c1 | 25* | 2 | 0 | -4 | 0 | 2 | 46* | 15* | 22*
CN(CC(=O)Nc1cccc(F)c1)C(=O)c1ccc(-c2ccc(Cl)cc2)o1 | 21* | -1 | 1 | -3 | 0 | 1 | 39* | -10 | 24*
O=C(C(=O)N1CCN(Cc2ccc3c(c2)OCO3)CC1)c1c[nH]c2ccccc12 | 9.6* | 4 | 2 | 2 | 1 | 4 | 25* | 7 | 8
Nc1ncnc2c1ncn2[C@@H]1O[C@H](CNS(=O)(=O)c2ccc3c(c2)CCN(C(=O)C(F)(F)F)C3)[C@@H](O)[C@H]1O | 8.7* | 1 | / | 3 | / | 2 | 17* | 16* | 9
O=C(COC(=O)COc1cccc(C(F)(F)F)c1)NC(=O)NC1CCCCC1 | -1 | 3 | 0 | -6 | -5 | -9 | / | / | /
Cc1cccc(NC(=O)CCC(=O)N/N=C/c2ccc(O)cc2O)c1 | 54* | 3 | -1 | 2 | -2 | 5 | 81* | 0 | 46*
COc1cccc2sc3cc(C#Cc4ccccn4)ccc3c(=O)c12 | 0 | 3 | / | -4 | 8 | 1 | / | / | /
COc1ccc(NC(=O)CCNS(=O)(=O)c2ccc(Br)s2)cc1 | 2 | 3 | 0 | 3 | -4 | 1 | / | / | /
COc1ccc(NC(=O)CN(C)C(=O)CCSc2ccc(F)cc2)cc1 | 8.7* | -2 | / | 3 | / | 3 | 33* | -1 | 6
C=CCc1cccc(CNc2nc3ccccc3n2C)c1O | 28* | 6 | 0 | 2 | 3 | 3 | 46* | -1 | 26*
CCCC(=O)Nc1ccc2c(c1)c1ccccc1n2CC | -1 | 4 | -2 | 0 | -2 | -15 | / | / | /
COc1cccc(C(C(=O)NCc2ccccc2)N(C(=O)c2csnn2)C2CC2)c1 (stereo not given) | 0 | 3 | -2 | 2 | -5 | -6 | / | / | /
Cc1cc(/C=C2\C(=N)N3C(SCc4ccccc4)=NSC3=NC2=O)c(C)n1Cc1ccccc1 | -1 | 8 | 6 | 17 | -1 | 5 | / | / | /
O=C(CCn1c(=O)oc2ccccc21)Nc1ccc2c(c1)OCCO2 | 21* | -3 | -6 | 1 | 1 | 4 | 0 | 14 | 1
O=C(COC(=O)CCC1CCCC1)Nc1ccc(F)cc1 | 0 | 3 | / | 0 | 5 | 0 | / | / | /
COc1ccc(NC(=O)c2ccccc2)cc1NS(=O)(=O)c1ccc(F)cc1 | 1 | 4 | 2 | 5 | 7 | -4 | / | / | /
COc1ccc(NC(=O)Nc2ccccc2)cc1S(=O)(=O)N1CCCCC1 | 11* | 2 | -1 | -2 | 5 | -9 | 27* | 7 | 15
CC1=C/C(=N\NC(=S)Nc2cccnc2)CC(C)(C)C1 | 3 | 5 | / | -1 | / | 4 | / | / | /
SMILES | TbMetRS inhib | IDE cell activ | TPT1 inh | HNF4A DNA FP | IDE inh | CSN deneddyl inh | Tb MetRS conf | Jurkat cytotox | TbMetRS FP orth
O=C(NCc1nc2ccccc2[nH]1)C1=C[C@H](C2CCCCC2)C[C@H](OCc2ccc(CO)cc2)O1 | 5 | -3 | -2 | 0 | 11 | -4 | / | / | /
CN(C)c1ccc(C=c2c3ccccc3n3c2c2ccccc2[n+]3C)cc1 | -1 | 6 | / | 55 | / | 114 | / | / | /
COc1ccc(NC(=O)c2sc3nc(-c4cccnc4)ccc3c2N)cc1 | 0 | -10 | -25 | -36 | 10 | -4 | / | / | /
O=C1C=C(c2cc3ccccc3s2)C[C@@H](c2ccc(Cl)cc2)C1 | 0 | -1 | / | -2 | 1 | -4 | / | / | /
O=C(O)CCc1ccc(-c2ccc(Br)cc2)n1-c1ccc(O)cc1 | 5.7* | -3 | / | 2 | / | 39* | 16* | -6 | 7
CC1CCCCC1NC(=O)c1ccc(-n2cncn2)c([N+](=O)[O-])c1 (stereo not given) | 37* | 2 | 0 | 0 | 3 | -3 | 73* | -7 | 41*
C=CCc1cccc(CNc2cnc3ccccc3c2)c1O | 6.0* | -1 | 0 | 3 | -4 | 3 | 12* | 31* | 13
Cc1ccncc1CNC(=O)c1ccccc1 | 0 | 5 | / | 3 | / | -2 | / | / | /
Cc1ccc(SCc2nc3ccccc3n2CC(=O)Nc2ccc(Cl)cc2)cc1 | 17* | -1 | -1 | 3 | 1 | 3 | 22* | 2 | 89*
COc1ccc(/C=C2\SC(=O)N=C2N)cc1 | 22* | 1 | 0 | 1 | -1 | 6 | 67* | 1 | 37*
O=C(NCC(=O)N1CCN(C(c2ccccc2)c2ccccc2)CC1)c1ccccc1Br | 0 | / | / | -5 | / | 0 | / | / | /
Cc1ccc2[nH]c(=O)c(CN(CCN3CCOCC3)C(=O)Nc3ccc(F)cc3)cc2c1 | 5.9* | -7 | -2 | 0 | 2 | 0 | 9.1* | 3 | 0
COc1ccc(CCN2C(=S)N(C)C(=O)C2CC(=O)Nc2ccc(OC)cc2)cc1 (stereo not given) | 44* | 0 | 5 | 3 | 2 | 1 | 62* | -4 | 31*
